Laboratory results as given in ChEMBL document CHEMBL4190334, “Evaluation of Oxetan-3-ol, Thietan-3-ol, and Derivatives Thereof as Bioisosteres of the Carboxylic Acid Functional Group” (ACS Med Chem Lett, 2017).

Legend:
[1] = molecular target: T1, Polyunsaturated fatty acid 5-lipoxygenase (Rattus norvegicus, UniProt P12527); test: Inhibition of 5-LOX in RBL1 cells assessed as reduction in LTB4 production using A23187-induced arachidonic acid as substrate preincubated for 2 hrs followed by A23187 addition measured after 15 mins by LC-MS/MS analysis; format: cell-based
T1 sequence (P12527 whole entry): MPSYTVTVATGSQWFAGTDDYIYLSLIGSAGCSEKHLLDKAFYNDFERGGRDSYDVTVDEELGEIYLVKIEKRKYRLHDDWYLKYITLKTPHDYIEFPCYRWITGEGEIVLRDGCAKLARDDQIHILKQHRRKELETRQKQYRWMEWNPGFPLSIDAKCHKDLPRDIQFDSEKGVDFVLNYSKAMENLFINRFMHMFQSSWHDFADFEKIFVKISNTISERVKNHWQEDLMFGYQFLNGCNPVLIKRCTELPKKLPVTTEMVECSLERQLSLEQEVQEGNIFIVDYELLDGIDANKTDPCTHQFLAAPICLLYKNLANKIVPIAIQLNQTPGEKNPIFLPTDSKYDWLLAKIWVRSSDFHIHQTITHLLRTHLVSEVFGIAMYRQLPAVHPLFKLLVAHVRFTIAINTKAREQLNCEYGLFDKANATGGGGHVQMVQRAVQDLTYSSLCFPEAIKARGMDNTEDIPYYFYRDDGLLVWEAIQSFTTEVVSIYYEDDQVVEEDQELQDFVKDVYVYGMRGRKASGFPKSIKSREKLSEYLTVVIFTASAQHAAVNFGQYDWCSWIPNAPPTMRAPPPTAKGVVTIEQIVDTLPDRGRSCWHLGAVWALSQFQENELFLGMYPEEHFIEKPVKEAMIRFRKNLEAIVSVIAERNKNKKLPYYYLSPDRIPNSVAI
How it was run: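 RBL-1 cells incubated 2 h with test compound at several concentrations, then A23187 (12 μM) added for 15 min to trigger arachidonic acid release; LTB4 in culture supernatant quantified by LC–MS/MS. Triplicate samples per concentration; IC50 with 95% confidence interval from sigmoidal curve fit.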

[2] = molecular target: T2, Cyclooxygenase (Rattus norvegicus, UniProt P35355+Q63921); test: Inhibition of COX in RBL1 cells assessed as reduction in PGE2/D2 production using A23187-induced arachidonic acid as substrate preincubated for 2 hrs followed by A23187 addition measured after 15 mins by LC-MS/MS analysis; format: cell-based
T2 sequence (P35355 whole entry): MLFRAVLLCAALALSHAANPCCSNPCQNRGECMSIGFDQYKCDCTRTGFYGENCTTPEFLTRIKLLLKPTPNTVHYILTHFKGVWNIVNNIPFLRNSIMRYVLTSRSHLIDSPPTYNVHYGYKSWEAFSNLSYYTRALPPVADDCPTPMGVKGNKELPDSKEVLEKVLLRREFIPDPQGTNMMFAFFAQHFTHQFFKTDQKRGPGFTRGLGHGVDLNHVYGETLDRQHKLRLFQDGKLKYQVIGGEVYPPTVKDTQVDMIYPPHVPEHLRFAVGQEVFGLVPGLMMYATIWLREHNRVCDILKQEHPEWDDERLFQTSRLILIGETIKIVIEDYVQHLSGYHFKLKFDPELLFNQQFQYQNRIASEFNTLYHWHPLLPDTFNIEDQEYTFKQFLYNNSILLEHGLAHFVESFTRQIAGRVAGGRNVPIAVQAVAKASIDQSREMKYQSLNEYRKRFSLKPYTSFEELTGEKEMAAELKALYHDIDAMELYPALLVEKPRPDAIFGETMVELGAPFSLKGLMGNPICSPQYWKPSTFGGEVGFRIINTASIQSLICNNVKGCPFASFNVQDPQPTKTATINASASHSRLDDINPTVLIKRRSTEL
T2 sequence (Q63921 whole entry): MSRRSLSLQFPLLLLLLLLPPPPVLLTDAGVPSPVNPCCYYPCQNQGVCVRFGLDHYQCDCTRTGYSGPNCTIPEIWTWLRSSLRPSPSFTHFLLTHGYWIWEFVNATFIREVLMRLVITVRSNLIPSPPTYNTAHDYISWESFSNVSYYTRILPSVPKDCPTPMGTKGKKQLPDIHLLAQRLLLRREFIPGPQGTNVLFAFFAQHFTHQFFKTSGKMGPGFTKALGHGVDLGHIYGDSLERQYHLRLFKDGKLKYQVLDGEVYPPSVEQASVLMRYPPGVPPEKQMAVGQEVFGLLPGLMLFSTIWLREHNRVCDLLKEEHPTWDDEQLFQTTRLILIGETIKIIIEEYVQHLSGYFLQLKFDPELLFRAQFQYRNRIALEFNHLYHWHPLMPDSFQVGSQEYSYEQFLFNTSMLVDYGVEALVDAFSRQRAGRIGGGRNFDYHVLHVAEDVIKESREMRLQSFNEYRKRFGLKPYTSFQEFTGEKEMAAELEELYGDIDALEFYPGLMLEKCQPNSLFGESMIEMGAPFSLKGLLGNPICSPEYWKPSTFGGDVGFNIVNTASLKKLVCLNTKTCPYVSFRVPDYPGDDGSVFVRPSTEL

[3] = n-Octanol-aqueous buffer distribution coefficient, log D of the compound at pH 7.4 by LC-MS method; format: physicochemical
[4] = Effective permeability of the compound by PAMPA; format: ADME; conditions: read-out: Peff
How it was run: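 PAMPA run externally; effective permeability reported together with membrane retention and log apparent permeability coefficient.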

[5] = Effective permeability of the compound assessed as membrane retention by PAMPA relative to control; format: ADME
[6] = Dissociation constant, pKa of the compound by capillary electrophoresis method; format: physicochemical

| IC50 [1] [µM] | IC50 [2] [µM] | SMILES | logD [3] | Papp [4] [×10⁻⁶ cm/s] | R% [5] [%] | pKa [6] |
| --- | --- | --- | --- | --- | --- | --- |
| > 100 | – | CC(C)Cc1ccc(C(C)C(=O)O)cc1 (centres undefined) [IBUPROFEN] | – | – | – | – |
| 8.4 | 34.1 | CC(C)Cc1ccc(C(C)C2(O)COC2)cc1 (centres undefined) | – | – | – | – |
| > 100 | 28.1 | CC(C)Cc1ccc(C2CC(O)=CC2=O)cc1 (centres undefined) | – | – | – | – |
| – | – | [O-][S+]1CC(O)(CCc2ccccc2)C1 (centres undefined) | 1.22 | 6.23 | 10 | > 12 |
| 20.2 | 14.6 | CC(C)Cc1ccc(C(C)C2(O)CS(=O)(=O)C2)cc1 (centres undefined) | – | – | – | – |
| 11.7 | 17.4 | CC(C)Cc1ccc(C(C)C2(O)C[S+]([O-])C2)cc1 (centres undefined) | – | – | – | – |
| – | – | OC1(CCc2ccccc2)CSC1 | 2.99 | 13.2 | 11.4 | > 12 |
| 7.6 | > 100 | CC(C)Cc1ccc(C(C)C2(O)CSC2)cc1 (centres undefined) | – | – | – | – |
| – | – | O=S1(=O)CC(O)(CCc2ccccc2)C1 | 1.24 | 12.2 | 10.7 | 9.31 |
| – | – | OC1(CCc2ccccc2)COC1 | 2.07 | 8.27 | -11.9 | > 12 |
| > 100 | 31.8 | CC(C)Cc1ccc(C(C)c2nnn[nH]2)cc1 (centres undefined) | – | – | – | – |
